Screens as filed in PubChem BioAssay.
Shown are actives, neighbours in structure and some others; about 3.7% of the full set was active somewhere.
Mdm2 MdmX PPI: human Mdm2/MdmX binding inhibition; O15151+Q00987; inhibition, % at 8 µM; actives 3% (n = 330,000); SaOS-2 split-luciferase Mdm2/MdmX complementation, luminescence;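 active = inhibition of at least 50% at 8 µM in the primary screen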
UPR CHOP act: activators of apoptotic arm of unfolded protein response (CHOP). activation, % at 10 µM. CHO-CHOP luciferase reporter, UPR activation, luminescence; percent of tunicamycin response over DMSO baseline. actives 0.34% (n = 330,000);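 active = at 10 µM dose, activation of 40% or more, normalized to positive control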;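 also: 100% = tunicamycin at 10 µg/mL and 0% = DMSO alone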
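Test system: CHO-CHOP cells, stable luciferase reporter of PERK-eIF2a-CHOP signalling | Quantity: 500 CHO-CHOP cells per well | Buffer or medium: F12 plus 10% serum | Compound dosing: 10 µM single point, 0.5% DMSO | Schedule: 6 h compound treatment, 37 °C | Signal: Luciferase luminescence | Control set: Tunicamycin high control, DMSO low control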
Beta2AR agonist: activates human beta-2 adrenergic receptor causing internalization; P07550; Am2.2-beta2AR cells, FAP receptor internalization, flow cytometry; response, % (no concentration beside the values); actives 0.43% (n = 340,000);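 active = response above a set limit, near 3 SD of response in nonfluorescent compounds, cut at about 42% in these data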
Dynein cargo inh: dynein cargo transport inhibition; 3617.4 mouse cells, GR-EGFP nuclear translocation imaging; test concentration mostly 20 µM; stimulated with dexamethasone, 1 µM; active compounds read low; z-score, hits read low; actives 0.47% (n = 220,000);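 active = plate z-score of nuclear minus cytoplasmic receptor signal below a set negative limit, without overly bright fluorescence or cell loss, cut at about -3.5 in these data, passing the limit was not always enough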;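 also: z-score of nuclear minus cytoplasmic ring GR-EGFP intensity difference per well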
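Buffer or medium: tet-free, stripped-serum medium; reagent: dexamethasone at 1.0 µM final, 30 min; incubation: 48 h induction, 1 h compound, 30 min dex at 37 °C; measured by: formaldehyde fixation, Hoechst nuclear stain, 10x automated fluorescence imaging; read-out: nuclear-to-cytoplasmic GR-EGFP distribution per well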
XBP1 UPR activ: activators of adaptive arm of unfolded protein response (XBP1); AID 463104; CHO-XBP1 luciferase reporter, IRE1-XBP1 UPR activation, luminescence; percent of tunicamycin response, DMSO as zero; actives 0.33% (n = 330,000); activation, % at 20 µM;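 active = versus positive control, 20 µM dose yields 30% or more activation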;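 also: 100% = tunicamycin at 10 µg/mL and 0% = DMSO only wells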
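Test system: CHO-XBP1 luciferase reporter cells | Buffer or medium: Serum-containing F12 medium, 10% FBS | Schedule: 6 h compound exposure at 37 °C, 5% CO2 | Detection: Steady-Glo luciferase glow luminescence, 10 min after reagent addition | Read-out basis: Activation, % of tunicamycin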
Mdm2 ligase inh: blocks human Mdm2 ubiquitin ligase activity; Q00987; cell-based MDM2 ubiquitination luciferase reporter, 2 h; 0 = plate control, 100 = twice control, blank-subtracted; signal enhancement, % at 5 µM; actives 0.11% (n = 210,000);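 active = signal enhancement of 30% or more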;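 also: luminescence tracks abundance of the self-degrading MDM2-luciferase fusion protein; higher signal means inhibition of MDM2 E3 ligase activity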
Target sequence (Q00987 whole entry, looked up, the tested form may be a part): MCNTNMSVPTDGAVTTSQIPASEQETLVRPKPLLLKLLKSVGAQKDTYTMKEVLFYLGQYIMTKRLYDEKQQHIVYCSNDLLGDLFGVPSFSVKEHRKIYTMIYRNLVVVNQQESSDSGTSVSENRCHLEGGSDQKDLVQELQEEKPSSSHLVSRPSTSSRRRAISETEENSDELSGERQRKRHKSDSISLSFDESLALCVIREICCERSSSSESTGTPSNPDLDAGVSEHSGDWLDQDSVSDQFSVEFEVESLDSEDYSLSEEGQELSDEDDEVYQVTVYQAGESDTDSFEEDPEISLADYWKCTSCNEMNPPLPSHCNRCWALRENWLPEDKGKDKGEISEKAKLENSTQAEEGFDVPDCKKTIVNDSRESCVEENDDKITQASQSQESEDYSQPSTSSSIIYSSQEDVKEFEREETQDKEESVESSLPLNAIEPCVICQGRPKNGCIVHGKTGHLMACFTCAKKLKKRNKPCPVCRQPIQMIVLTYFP
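Test system: stable mammalian line carrying autodegrading MDM2–luciferase fusion reporter; quantity: 2000 cells in each well; times: 4 h cell settling then 2 h compound exposure, 37 °C; detection: luminescence with SteadyLite reagent, 15 min at room temperature; evaluation: percent signal gain over controls, blank-subtracted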
Dynein inh conf: dynein cargo transport inhibition, confirmation; calls only at 20 µM; 3617.4 GR-EGFP nuclear translocation imaging, dexamethasone-induced; shares compounds with Dynein cargo inh; actives 69% (n = 1,000); AID 463116;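 active = inhibition of receptor movement into the nucleus at or above a set limit in both runs, with normal cell brightness and cell count; inconclusive = limit reached in only one run, brightness and count normal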;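 also: dexamethasone at 1 µM final in well for 30 min; nuclear minus cytoplasmic GR-EGFP mean intensity difference in channel 2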
CHOP UPR conf: apoptotic UPR (CHOP) activation, confirmed | shares compounds with UPR CHOP act | CHO-CHOP cells, CHOP-luciferase reporter luminescence; percent of tunicamycin response, DMSO as zero | activation, % at 10 µM | actives 64% (n = 1,000); in the data active = activation above about 33%;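 also: 0% = DMSO wells and 100% = tunicamycin 10 µg/mL wells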
Mdm2-MdmX conf: human Mdm2/MdmX binding inhibition, confirmed. shares compounds with Mdm2 MdmX PPI. luminescent assay. inhibition, % at 8 µM. actives 55% (n = 10,000). AID 489028; in the data active = inhibition above about 40%
FLuc counter: counter-screen for Mdm2/MdmX inhibitors: full-length luciferase. SaOS-2 full-length luciferase counterscreen, luminescence. actives 77% (n = 6,200). AID 504607. shares compounds with Mdm2 MdmX PPI. inhibition, % at 8 µM;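 active = mean inhibition at 8 µM reaching about 37%, which flags the compound as non-specific, limit read from the data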;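 also: p53-null SaOS-2 cells with luciferase driven by a doxycycline-inducible promoter; compound on cells about two nights before reading with doxycycline added after day one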
Beta2AR ag CP1: agonists of human beta-2 adrenergic receptor | percent response (surface receptor), % at 10 µM | actives 25% (n = 1,100) | shares compounds with Beta2AR agonist | Am2.2-beta2AR cells, FAP surface receptor, flow cytometry; active compounds read low | AID 540358;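 active = surface receptor percent response at or below 58%, roughly 3 SD from nonfluorescent compounds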
FAP fluor counter: fluorescence artifact in beta-2AR agonist FAP counterscreen | Am2.2 cells, FAP fluorogen flow cytometry; active compounds read low | shares compounds with Beta2AR agonist | 1,100 tested, under 10 active | calls only at 10 µM;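 active = percent response below a set limit in fluorescence channel 1 and below 50% in channel 8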
Starred values were filed as active, the others as inactive; i = inactive; ? = inconclusive; nt = no result given; + = active, no number.

SMILES	Mdm2 MdmX PPI	UPR CHOP act	Beta2AR agonist	Dynein cargo inh	XBP1 UPR activ	Mdm2 ligase inh	Dynein inh conf	CHOP UPR conf	others
CNC(=O)c1nnsc1S(=O)(=O)c1ccc(Cl)cc1	96*	-10	49*	-4*	-11	-27	+	nt	Mdm2-MdmX conf=100*;FLuc counter=51*
Cc1ccc(C(=O)OCn2ncc(Cl)c(Cl)c2=O)cc1	90*	-11	62*	-3.8*	-7	17	+	nt	Mdm2-MdmX conf=100*;FLuc counter=1
COCCN(C(=O)COC(=O)CCc1c[nH]c2ccccc12)c1c(N)n(Cc2ccccc2)c(=O)[nH]c1=O	13	0	-8	nt	0	nt	nt	nt
CC(C)N1C(=O)/C(=C/c2nc3ccccc3c(=O)n2-c2ccccc2)c2ccccc21	78*	5	47*	-4.1*	11	3	+	nt	Mdm2-MdmX conf=54*;FLuc counter=37*;Beta2AR ag CP1=82;FAP fluor counter=i
COc1ccc(/C(C)=N/Nc2nncc3ccccc23)cc1	-185	7	10	nt	-3	nt	nt	nt
CN(C)S(=O)(=O)c1ccc(N2CCCC2)c(C(=O)NCC(=O)Nc2ccc(F)c(F)c2)c1	-12	0	6	nt	-4	nt	nt	nt
Cc1ccc(-c2nc(NC(=O)c3nn(C)cc3[N+](=O)[O-])sc2C)cc1	79*	100*	104*	-3.8*	8	-10	+	59*	Mdm2-MdmX conf=100*;FLuc counter=53*;Beta2AR ag CP1=9.7*;FAP fluor counter=i
O=C(Cn1ncc(Cl)c(Cl)c1=O)N1CCN(S(=O)(=O)c2ccc3ccccc3c2)CC1	100*	94*	12	-4*	-5	-5	+	25	Mdm2-MdmX conf=100*;FLuc counter=53*
CC(=O)O[C@@H]1C[C@H]2C(C)(C)C(=O)C=C[C@]2(C)[C@H]2CC[C@@]3(C)[C@H](c4ccoc4)OC(=O)[C@H]4O[C@]43[C@@]21C	98*	1	3	-3.9*	0	nt	+	nt	Mdm2-MdmX conf=71*;FLuc counter=34
COc1ccc(Nc2ccc(OC)cc2)cc1	22	6	5	-0.96	5	-7	nt	nt
Cc1cc(C(=O)CCl)c(C)n1CCc1ccc(Cl)cc1	93*	234*	19	-6.3*	2	nt	+	207*	Mdm2-MdmX conf=69*;FLuc counter=31
CCOC(=O)C1=C(N)n2c(s/c(=C\c3ccco3)c2=O)=C(C(=O)OCC)C1c1ccco1 (stereo unspecified)	nt	nt	23	-1.4	nt	-4	nt	nt
CCOC(=O)c1c(NC(=S)N2CCCCC2)sc2c1CCN(C(=O)OCC)C2	72*	3	18	-3.6*	18	-18	+	nt	Mdm2-MdmX conf=15
Cc1ccc(-c2csc3ncnc(Sc4nnc(CN5CCCCCC5=O)o4)c23)cc1	83*	82*	42*	-3.8*	-6	-10	+	80*	Mdm2-MdmX conf=100*;FLuc counter=-1;Beta2AR ag CP1=87;FAP fluor counter=i
COc1ccc2nc(NC(=O)Nc3ccccc3)sc2c1	-87	2	-8	-0.86	-10	nt	nt	nt
O=[N+]([O-])c1ccc(C2=NN(c3ccccc3)C(c3ccco3)C2)cc1 (stereo unspecified)	nt	nt	-375	-8.2	nt	-5	i	nt
C=CCn1c(Sc2ncc([N+](=O)[O-])s2)n[nH]c1=O	66*	-9	33	-5.7*	-10	0	+	nt	Mdm2-MdmX conf=88*;FLuc counter=56*
Cc1nc([N+](=O)[O-])c(Br)n1Cc1ccc(Cl)c(Cl)c1	nt	nt	58*	-4.2*	nt	-19	+	nt	Beta2AR ag CP1=96;FAP fluor counter=i
COc1ccccc1-c1nc(S(=O)(=O)c2ccccc2)c(N2CCOCC2)o1	21	1	3	nt	-4	nt	nt	nt
CC(=O)c1ccc(OCC(=O)NC(=O)NC2CCCCC2)cc1	-9	4	0	nt	-6	nt	nt	nt
CCCN(CCC)S(=O)(=O)c1ccc(Cl)c([N+](=O)[O-])c1	29	1	44*	-3.5*	-1	-28	?	nt	Beta2AR ag CP1=107;FAP fluor counter=i
COc1ccccc1-c1cc(C(F)(F)F)nc(S(=O)(=O)CCCC(=O)N2CCCCC2C)n1 (stereo unspecified)	97*	279*	35	-5.8*	6	-4	?	192*	Mdm2-MdmX conf=69*;FLuc counter=20;Beta2AR ag CP1=66;FAP fluor counter=i
N#CCCN1CCN(Cc2ccccc2)CCC1=O	-23	-1	-2	nt	-3	nt	nt	nt
COc1ccc(C(=O)c2sc(Nc3ccccc3)nc2N)cc1	39	4	-8	nt	0	nt	nt	nt
CCCN1C(=O)/C(=C/C=C2\N(CC)c3ccccc3C2(C)C)SC1=S	12	0	i	-7.9	-3	-35	i	nt
SMILES	Mdm2 MdmX PPI	UPR CHOP act	Beta2AR agonist	Dynein cargo inh	XBP1 UPR activ	Mdm2 ligase inh	Dynein inh conf	CHOP UPR conf	others
N=c1n(Cc2ccccc2)c2ccccc2n1CC(O)COc1ccc(Cl)cc1Cl (stereo unspecified)	100*	24	29	-3.8*	3	-4	i	nt	Mdm2-MdmX conf=100*;FLuc counter=61*
COc1ccc(C2C(C#N)=C(N)Oc3c2sc2nc(C)cc(C)c32)cc1 (stereo unspecified)	46	0	80*	-3.9*	-2	-35	i	nt	Beta2AR ag CP1=43*;FAP fluor counter=i
CC(=O)n1cc(N(C(=O)CCl)c2ccccc2)c2ccccc21	97*	-3	-12	-4.5*	-7	-3	+	nt	Mdm2-MdmX conf=100*;FLuc counter=51*
CCN(CC)c1ccc([C@H]2[C@@H]3CCCC[C@]3(O)CCN2CC(=O)NCc2ccco2)cc1	5	0	23	-1	-3	nt	nt	nt	Beta2AR ag CP1=126;FAP fluor counter=i
Cc1cc(C(=O)Nc2ccc3ccccc3c2)c(C)o1	-189	6	41	nt	-5	nt	nt	nt
O=S(=O)(Nc1cccc2cccnc12)c1ccccc1	100*	368*	46*	nt	-9	nt	nt	58*	Mdm2-MdmX conf=100*;FLuc counter=52*;Beta2AR ag CP1=90;FAP fluor counter=i
CC[C@]12c3[nH]c4ccc(Cl)cc4c3CCN1C(=O)[C@@H](CC(=O)NCc1ccc(OC)c(OC)c1)C[C@@H]2C(=O)N1CCN(C(=O)C2CC2)CC1	13	3	-5	nt	1	nt	nt	nt
CC(C)c1ccc(NC(=O)C(c2ccc3c(c2)OCO3)N2CCC3(CC2)OCCO3)cc1 (stereo unspecified)	-3	2	8	-0.16	-1	-3	nt	nt	Beta2AR ag CP1=127;FAP fluor counter=i
